Laboratory results from PMC6421850 (The Journal of organic chemistry, 2018).
Like-named read-outs stand apart in the source and are kept apart here.

Experiments:
[1] = tested on: A549 (lung carcinoma); assay: Antiproliferative activity, SRB assay, A549; type: cell-based, human
[2] = tested on: MDA-MB-231 (triple-negative breast cancer); assay: Antiproliferative activity, SRB assay, MDA-MB-231; type: cell-based, human
[3] = tested on: MCF-7 (estrogen receptor-positive and HER2-negative breast cancer); assay: Antiproliferative activity, SRB assay, MCF-7; type: cell-based, human
[4] = tested on: KB (epidermoid carcinoma of the nasopharynx); assay: Antiproliferative activity, SRB assay, KB; type: cell-based, human; settings: read-out: IC50 KB
[5] = tested on: MDA-MB-231 cells; assay: Cell cycle analysis by flow cytometry; type: cell-based, human; settings: MDA-MB-231, 24 h; for accumulation of sub-G1 cells: dose-dependent; for effect on cell cycle progression: flow cytometry, PI staining; for propidium iodide (PI) signals: higher concentrations
Method in brief: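 MDA-MB-231 cells were exposed to test compound for 24 h at the indicated concentrations, with DMSO as vehicle control. DNA content was stained with propidium iodide/RNase. Cell-cycle distribution, including the sub-G1 fraction, was read by flow cytometry.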

[6] = tested on: MDA-MB-231 cells; assay: Immunocytochemistry; type: cell-based, human; settings: MDA-MB-231, 24 h
Method in brief: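 MDA-MB-231 cells were seeded on chamber slides 24 h before a 24 h exposure, with 0.1% DMSO as control. Cells were fixed in 4% paraformaldehyde/PBS and permeabilised with 0.5% Triton X-100. They were probed with mouse anti-α-tubulin, then FITC anti-mouse IgG, with DAPI for nuclei. Confocal projections used 12–18 sections at 0.6–1 μm intervals. Each concentration was repeated at least twice.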

[7] = tested on: KB-VIN (P-gp-overexpressing MDR subline of KB)
[8] = tested on: KB-VIN (P-gp-overexpressing MDR subline of KB); assay: Antiproliferative activity, SRB assay, KB-VIN; settings: read-out: IC50 KB-VIN, 50% reduction relative to untreated cells
[9] = tested on: all tested human tumor cell lines, including MDR subline; assay: Antiproliferative activity, all tested human tumor cell lines; type: cell-based; settings: read-out: IC50 values against all tested human tumor cell lines
[10] = tested on: horse's blood (red blood cells); assay: In vitro hemolytic assay; type: cell-based; settings: up to 500 μM
[11] = read-out: IC50 A549, SRB assay, 50% reduction relative to untreated cells
[12] = read-out: IC50 MDA-MB-231, SRB assay, 50% reduction relative to untreated cells
[13] = read-out: IC50 MCF-7, SRB assay, 50% reduction relative to untreated cells
[14] = SRB assay, 50% reduction relative to untreated cells
[15] = Homo sapiens, A549, read-out: IC50 A549
[16] = Homo sapiens, MDA-MB-231, read-out: IC50 MDA-MB-231
[17] = Homo sapiens, MCF7, read-out: IC50 MCF-7

| IC50 [1, 11] [µM] | IC50 [2, 12] [µM] | IC50 [3, 13] [µM] | IC50 [4, 14] [µM] | IC50 [1, 15] [µM] | IC50 [2, 16] [µM] | IC50 [3, 17] [µM] | IC50 ([4]; Homo sapiens) [µM] | IC50 [9] [µM] | Compound | accumulation of sub-G1 cells [5] | effect on cell cycle progression [5] | cell morphology (microtubules, chromatin) ([6]; 1.5 μM (3-fold IC50)) | cell morphology (microtubules, chromatin) ([6]; 4.9 μM (10-fold IC50)) | induction of apoptosis ([6]; 1.5 and 4.9 μM) | IC50 [7] [µM] | IC50 [8] [µM] | propidium iodide (PI) signals [5] | hemolytic activity (in words) [10] |
| --- | --- | --- | --- | --- | --- | --- | --- | --- | --- | --- | --- | --- | --- | --- | --- | --- | --- | --- |
| 4.6 | 4.95 | 4.94 | 5.19 |  |  |  |  |  | C=CC(=C)CC[C@]1(C)[C@H](C)C[C@H](OC)[C@@]23C(=C[C@H](OC(=O)CC)C[C@@H]12)[C@@H](OC(C)=O)O[C@H]3OC(C)=O [Compound 4, (2R,5S,6S,8R,9R,10S,18R,−19S)-18,19-di-O-acetyl-18,19-epoxy-6-methoxy-2-propionyloxy-cleroda-3,13(16),14-triene] |  |  |  |  |  |  | 4.92 |  |  |
| 5.04 | 4.9 | 5.82 | 5.23 |  |  |  |  |  | C=CC(=C)CC[C@]1(C)[C@H](C)C[C@H](OC)[C@@]23C(=C[C@H](OC(=O)[C@@H](C)CC)C[C@@H]12)[C@@H](OC(C)=O)O[C@H]3OC(C)=O [Compound 6, (2R,5S,6S,−8R,9R,10S,18R,19S)-18,19-di-O-acetyl-18,19-epoxy-6-methoxy-2-(2′-methylbutanoyloxy)-cleroda-3,13(16),14-triene] |  |  |  |  |  |  | 5.19 |  |  |
| 40.2 | 20.5 | 31.7 | 19.8 |  |  |  |  |  | C=CC(=C)CC[C@]1(C)[C@H](C)C[C@H](OC(=O)CCCCCCCCC)[C@@]23C(=C[C@H](OC(C)=O)C[C@@H]12)[C@@H](OC(C)=O)O[C@H]3OC(C)=O [Compound 9, (2R,5S,6S,8R,9R,10S,18R,19S)-2,18,19-tri-O-acetyl-18,19-epoxy-6-decanoyloxycleroda-cleroda-3,13(16),14-triene] |  |  |  |  |  |  | 39.2 |  |  |
| 4.76 | 4.73 | 5.19 | 4.74 |  |  |  |  |  | C=CC(=C)CC[C@]1(C)[C@H](C)C[C@H](OC(=O)CCCCC)[C@@]23C(=C[C@H](O)C[C@@H]12)[C@@H](OC(C)=O)O[C@H]3OC(C)=O [Compound 14, (2R,5S,6S,8R,−9R,10S,18R,19S)-18,19-di-O-acetyl-18,19-epoxy-2-hydroxy-6-hexanoyloxycleroda-3,13(16),14-triene] |  |  |  |  |  |  | 4.88 |  |  |
| 4.15 | 0.54 | 0.89 | 0.73 |  |  |  |  |  | C=CC(=C)CCC1(C)C(C)CC(O)C23C(=CC(OC(=O)C(C)CC)CC12)C(OC(C)=O)OC3OC(C)=O (stereo not drawn) [Compound 17, 18,19-di-O-acetyl-18,19-epoxy-6-hydroxy-2-(2′-methylbutanoyloxy)cleroda-3,13-(16),14-triene] | significant accumulations of sub-G1 cells | no effect on cell cycle progression |  |  |  |  | 4.07 | decreased unusually and dramatically in all cells |  |
|  |  |  |  | 0.53 | 0.4 | 0.55 | 0.43 | 0.4 to 1 | C=CC(=C)CC[C@]1(C)[C@H]2C[C@@H](OC(=O)C(C)CC)C=C3[C@H](OC(C)=O)O[C@H](OC(C)=O)[C@@]32[C@H](O)C[C@@H]1C (stereo partly drawn) [Compound 18, caseamembrin E] |  |  |  |  |  |  |  |  |  |
| 0.45 | 0.43 | 0.44 | 0.42 |  |  |  |  |  | C=CC(=C)CCC1(C)C(C)CC(O)C23C(=CC(OC(=O)/C=C/C=C/CCCCC)CC12)C(OC(C)=O)OC3OC(C)=O (stereo not drawn) [Compound 19, corymbulosin A] | except with compound 19 | no effect on cell cycle progression |  |  |  |  | 0.45 |  | most potent activity but only at the unusually high concentration of 500 μM |
|  |  |  |  | 0.00653 | 0.00836 | 0.0121 | 0.00707 |  | CC(=O)O[C@H]1C(=O)[C@@]2(C)[C@H]([C@H](OC(=O)c3ccccc3)[C@]3(O)C[C@H](OC(=O)[C@H](O)[C@@H](NC(=O)c4ccccc4)c4ccccc4)C(C)=C1C3(C)C)[C@]1(OC(C)=O)CO[C@@H]1C[C@@H]2O [Paclitaxel, reference compound] |  |  |  |  |  |  |  |  |  |
| 0.58 | 0.45 | 0.66 | 0.53 |  |  |  |  |  | caseamembrin S [Compound 16] | significant accumulations of sub-G1 cells | no effect on cell cycle progression |  |  |  |  | 0.9 | decreased unusually and dramatically in all cells |  |

| Compound | IC50 [1, 11] [µM] | IC50 [2, 12] [µM] | IC50 [3, 13] [µM] | IC50 [4, 14] [µM] | IC50 [1, 15] [µM] | IC50 [2, 16] [µM] | IC50 [3, 17] [µM] | IC50 ([4]; Homo sapiens) [µM] | IC50 [9] [µM] | accumulation of sub-G1 cells [5] | effect on cell cycle progression [5] | cell morphology (microtubules, chromatin) ([6]; 1.5 μM (3-fold IC50)) | cell morphology (microtubules, chromatin) ([6]; 4.9 μM (10-fold IC50)) | induction of apoptosis ([6]; 1.5 and 4.9 μM) | IC50 [7] [µM] | IC50 [8] [µM] | propidium iodide (PI) signals [5] | hemolytic activity (in words) [10] |
| --- | --- | --- | --- | --- | --- | --- | --- | --- | --- | --- | --- | --- | --- | --- | --- | --- | --- | --- |
| C=CC(=C)CC[C@]1(C)[C@H](C)C[C@H](OC)[C@@]23C(=C[C@H](OC(=O)C(C)C)C[C@@H]12)[C@@H](OC(C)=O)O[C@H]3OC(C)=O [Compound 3, (2R,5S,6S,8R,9R,10S,18R,19S)-18,19-di-O-acetyl-18,19-epoxy-6-methoxy-2-isobutanoyloxycleroda-3,13(16),14-triene] | 0.47 | 0.49 | 0.5 | 0.45 |  |  |  |  |  | significant accumulations of sub-G1 cells | no effect on cell cycle progression | normal morphology with intact nuclei and a clear microtubule network | fragmented and dispersed chromatin (arrowhead) with an apoptotic microtubule array | induced apoptosis in a dose-dependent manner | 0.49 |  |  |  |
